Assay results: ChEMBL document CHEMBL1765030, “Discovery and preclinical evaluation of a novel class of cytotoxic propynoic acid carbamoyl methyl amides (PACMAs)” (J Med Chem, 2011)
Active and inactive are the calls of the source. The calls are words filed in the database; no cut-off is given here.

What was measured:
Mus musculus [1] = experiment: Toxicity in human MDA-MB-435 cells xenografted athymic nude mouse assessed as histological changes in organ at 10 mg/kg, ip for 9 days followed by 20 mg/kg, ip for 5 days followed by 40 mg/kg, ip for 12 days; format: organism-based; conditions: in vivo
MDA-MB-435 [2] = experiment: Cytotoxicity against human MDA-MB-435 cells after 72 hrs by MTT assay; format: functional, cell-based; conditions: MDA-MB-435, 72 h
In short: (§1)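 Cells were attached overnight, then continuously exposed to drug for 72 h. MTT (0.5 mg/mL final) was added for 4 h at 37 °C, formazan dissolved in DMSO, and A570 read; all in triplicate. IC50 came from log(concentration) vs % cells killed. Media: RPMI-1640 for HT29, HCT116 p53+/+ and p53−/−, and HEY; DMEM for MDA-MB-435 and UMUC3; all with 10% FBS, 37 °C, 5% CO₂.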

NCI/ADR-RES = experiment: Cytotoxicity against human NCI/ADR-RES cells after 72 hrs by MTT assay; format: functional, cell-based
MDA-MB-435 [3] = experiment: Induction of apoptosis in human MDA-MB-435 cells assessed as necrotic cells at 10 uM after 24 hrs using by annexin V and propidium iodide staining by flow cytometry relative to control; format: functional
In short: (§2)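 Treatment was 10 μM for 24 and 48 h, with an untreated 48 h control run in parallel. Floating and adherent cells were pooled and stained with annexin V-FITC/propidium iodide, then read by flow cytometry (FITC and PE channels). Quadrants: annexin−/PI− viable; annexin+/PI− early apoptotic; annexin+/PI+ late apoptotic; lower right necrotic/debris.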

MDA-MB-435 [4] = experiment: Induction of apoptosis in human MDA-MB-435 cells assessed as necrotic cells at 10 uM after 48 hrs using by annexin V and propidium iodide staining by flow cytometry relative to control; format: functional; in short: as §2
HT-29 = experiment: Cytotoxicity against human HT-29 cells after 72 hrs by MTT assay; format: functional, cell-based; conditions: HT-29, 72 h; in short: as §1
MDA-MB-435 [5] = experiment: Induction of apoptosis in human MDA-MB-435 cells assessed as apoptotic cells at 10 uM after 24 hrs using by annexin V and propidium iodide staining by flow cytometry relative to control; format: functional; in short: as §2
MDA-MB-435 [6] = experiment: Antitumor activity against human MDA-MB-435 cells xenografted in athymic nude mouse assessed as reduction of tumor burden at 10 mg/kg, ip for 9 days followed by 20 mg/kg, ip for 5 days followed by 40 mg/kg, ip for 12 days; format: functional, organism-based
In short: (§3)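 Athymic nude mice were inoculated s.c. on the rear flank with 1.5 × 10⁶ log-phase MDA-MB-435 cells. At ~100 mm³ average tumor volume, mice were randomized (n = 8) to vehicle (10% DMSO/90% sesame oil) or drug, given i.p. once daily, dosed by group mean body weight. Caliper tumor measurements were taken twice weekly, volume = d²×D/2; mice were followed 17 days after dosing ended, with body weight monitored.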

5637 = experiment: Cytotoxicity against human 5637 cells after 72 hrs by MTT assay; format: functional, cell-based; conditions: Homo sapiens, 5637, 72 h
MDA-MB-435 [7] = experiment: Induction of apoptosis in human MDA-MB-435 cells assessed as viable cells at 10 uM after 48 hrs using by annexin V and propidium iodide staining by flow cytometry relative to control; format: functional; conditions: MDA-MB-435, 48 h, read-out: Activity; in short: as §2
MDA-MB-435 [8] = experiment: Induction of apoptosis in human MDA-MB-435 cells assessed as apoptotic cells at 10 uM after 48 hrs using by annexin V and propidium iodide staining by flow cytometry relative to control; format: functional; in short: as §2
HCT-116 [9] = experiment: Cytotoxicity against human HCT116 cells […] after 72 hrs by MTT assay; format: functional, cell-based; conditions: HCT-116, 72 h; in short: as §1
MDA-MB-435 [10] = experiment: Cytotoxicity against human MDA-MB-435 cells at 1 uM after 24 hrs using crystal violet staining by colony formation assay; format: functional, cell-based
In short: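 Cells were plated at 1000 per well, attached overnight, and exposed to 1 μM for 24 h. They were then washed and grown in fresh medium for 8–10 days until colonies formed, fixed in 1% glutaraldehyde for 30 min, and stained with 2% crystal violet for 30 min. Vehicle was DMSO.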

Mus musculus [11] = experiment: Toxicity in human MDA-MB-435 cells xenografted athymic nude mouse assessed as change in doy weight at 10 mg/kg, ip for 9 days followed by 20 mg/kg, ip for 5 days followed by 40 mg/kg, ip for 12 days; format: organism-based; conditions: in vivo; in short: as §3
MDA-MB-435 [12] = experiment: Induction of apoptosis in human MDA-MB-435 cells assessed as viable cells at 10 uM after 24 hrs using by annexin V and propidium iodide staining by flow cytometry relative to control; format: functional; conditions: MDA-MB-435, 24 h, read-out: Activity; in short: as §2
HCT-116 [13] = experiment: Cytotoxicity against p53 deficient human HCT116 cells […] after 72 hrs by MTT assay; format: functional, cell-based; conditions: HCT-116, 72 h; in short: as §1
MDA-MB-435 [14] = experiment: Induction of apoptosis in human MDA-MB-435 cells assessed as pre-necrotic cells at 10 uM after 48 hrs using by annexin V and propidium iodide staining by flow cytometry relative to control; format: functional; in short: as §2
MDA-MB-435 [15] = experiment: Increase of mitochondrial superoxide accumulation in human MDA-MB-435 cells at IC50 to 3 times IC50 after 24 hrs by flow cytometry; format: functional, cell-based
In short: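 Cells were drug-treated at two concentrations for 24 h, then loaded with 5 μM MitoSOX Red for 10 min at 37 °C and washed three times in HBSS. Cells were either viewed by fluorescence microscopy or trypsinized, washed twice in HBSS and read by flow cytometry; untreated cells served as control.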

UMUC3 = experiment: Cytotoxicity against human UM-UC-3 cells after 72 hrs by MTT assay; format: functional, cell-based; conditions: UMUC3, 72 h; in short: as §1
MDA-MB-435 [16] = experiment: Induction of apoptosis in human MDA-MB-435 cells assessed as pre-necrotic cells at 10 uM after 24 hrs using by annexin V and propidium iodide staining by flow cytometry relative to control; format: functional; in short: as §2
[17] = Octanol-water distribution coefficient, log P of the compound; format: physicochemical
HEY = experiment: Cytotoxicity against human HEY cells after 72 hrs by MTT assay; format: functional, cell-based; in short: as §1
MDA-MB-435 [18] = experiment: Cell cycle arrest in human MDA-MB-435 cells assessed as accumulation at S phase at 5 uM after 12 hrs using propidium iodide staining by flow cytometry (reference value: 41%); format: functional
[19] = Elimination rate constant in mouse at 24 mg/kg, ip; format: ADME, organism-based; set-up: dose 24 mg/kg, route intraperitoneal; conditions: in vivo
In short: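 Mice received a single 24 mg/kg i.p. injection, with two mice per time point. Blood was drawn into heparinized syringes at set times between 0.5 and 24 h, and plasma was separated by centrifugation and stored at −80 °C. Plasma drug was quantified by validated LC-MS (lowest quantification level 1 ng/mL), and parameters were derived by noncompartmental analysis.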

MDA-MB-435 [20] = experiment: Cell cycle arrest in human MDA-MB-435 cells assessed as accumulation at G2/M phase at 5 uM after 6 hrs using propidium iodide staining by flow cytometry (reference value: 9%); format: functional
MDA-MB-435 [21] = experiment: Cell cycle arrest in human MDA-MB-435 cells assessed as accumulation at G0/G1 phase at 5 uM after 12 hrs using propidium iodide staining by flow cytometry (reference value: 50%); format: functional
MDA-MB-435 [22] = experiment: Cell cycle arrest in human MDA-MB-435 cells assessed as accumulation at G2/M phase at 5 uM after 12 hrs using propidium iodide staining by flow cytometry (reference value: 9%); format: functional
MDA-MB-435 [23] = experiment: Cell cycle arrest in human MDA-MB-435 cells assessed as accumulation at G2/M phase at 5 uM after 24 hrs using propidium iodide staining by flow cytometry (reference value: 9%); format: functional
MDA-MB-435 [24] = experiment: Cell cycle arrest in human MDA-MB-435 cells assessed as accumulation at S phase at 5 uM after 6 hrs using propidium iodide staining by flow cytometry (reference value: 41%); format: functional
MDA-MB-435 [25] = experiment: Cell cycle arrest in human MDA-MB-435 cells assessed as accumulation at G0/G1 phase at 5 uM after 24 hrs using propidium iodide staining by flow cytometry (reference value: 50%); format: functional
MDA-MB-435 [26] = experiment: Cell cycle arrest in human MDA-MB-435 cells assessed as accumulation at S phase at 5 uM after 24 hrs using propidium iodide staining by flow cytometry (reference value: 41%); format: functional
MDA-MB-435 [27] = experiment: Cell cycle arrest in human MDA-MB-435 cells assessed as accumulation at G0/G1 phase at 5 uM after 6 hrs using propidium iodide staining by flow cytometry (reference value: 50%); format: functional
MDA-MB-435 [28] = experiment: Induction of apoptosis in human MDA-MB-435 cells assessed as decrease of caspase 9 protein expression at 1 uM after 24 to 72 hrs by Western blotting relative to control; format: functional
In short: (§4)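 Cells were treated with 1 μM for 24–72 h and lysed in 50 mM Tris-HCl pH 7.5, 150 mM NaCl, 1% NP-40. Equal protein (BCA) was run on 10% tris-glycine SDS-PAGE and blotted to nitrocellulose. Membranes were blocked in 5% BSA/PBS for 1 h, probed overnight at 4 °C with anti-p53 or anti-caspase-9 (plus tubulin/GAPDH antibodies), and detected by HRP secondary with ECL imaging.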

MDA-MB-435 [29] = experiment: Induction of apoptosis in human MDA-MB-435 cells assessed as up-regulation of p53 protein expression at 1 uM after 24 to 72 hrs by Western blotting; format: functional, cell-based; in short: as §4

Compound | IC50 (MDA-MB-435 [2]) | IC50 (NCI/ADR-RES) | Activity (MDA-MB-435 [3]) | Activity (MDA-MB-435 [4]) | IC50 (HT-29) | Activity (MDA-MB-435 [5]) | IC50 5637 | viability at 10 µM (MDA-MB-435 [7]) | Activity (MDA-MB-435 [8]) | IC50 (HCT-116 [9]) | Activity (MDA-MB-435 [10]) | viability at 10 µM (MDA-MB-435 [12]) | IC50 (HCT-116 [13]) | Activity (MDA-MB-435 [14]) | Activity (MDA-MB-435 [15]) | IC50 (UMUC3) | Activity (MDA-MB-435 [16]) | logP [17] | IC50 (HEY) | also measured
C#CC(=O)N(c1cccc(C(F)(F)F)c1)C(C(=O)NC1CCCC1)c1cccc(OC)c1 (configuration not stated) | 6.3 µM | 0.2 µM | 4% | 37% | 7.2 µM | 1% | 0.6 µM | 52% | 1% | > 10 µM | Active | 93% | 8.8 µM | 10% | Active | > 20 µM | 2% | 3.7 | 5.2 µM | Activity (Mus musculus [1]): Non-toxic; Activity (MDA-MB-435 [6]): Active; Activity (Mus musculus [11]): 29 g
C#CC(=O)N(c1ccc(-n2cnnn2)c(C)c1)C(C(=O)NC1CCCC1)c1ccccc1F (configuration not stated) | 1.4 µM | 1 µM | 27% | 62% | 1.8 µM | 1% | 0.7 µM | 11% | 3% | 6.3 µM | Active | 66% | 5.5 µM | 24% | Active | 6.3 µM | 6% | 3.91 | 1.5 µM | Activity (MDA-MB-435 [18]): 51%; k el [19]: 5.72e-05 s⁻¹; Activity (MDA-MB-435 [20]): 9%; Activity (MDA-MB-435 [21]): 36%; Activity (MDA-MB-435 [22]): 13%; Activity (MDA-MB-435 [23]): 16%; Activity (MDA-MB-435 [24]): 51%; Activity (MDA-MB-435 [25]): 33%; Activity (MDA-MB-435 [26]): 51%; Activity (MDA-MB-435 [27]): 40%
C#CC(=O)N(c1cc(OC)cc(OC)c1)C(C(=O)NC1CCCCC1)c1ccc(OC)cc1 (configuration not stated) | 5.4 µM | 0.3 µM | 2% | 35% | 6.3 µM | 1% | 2.2 µM | 53% | 3% | 12.5 µM | Active | 95% | 11 µM | 9% | Active | > 20 µM | 2% | 2.54 | 4.4 µM | fold change (FC) (MDA-MB-435 [28]): 2; Activity (MDA-MB-435 [29]): Active
